Screens as filed in PubChem.
Hits are enriched below; roughly 1.2% of the tested compounds scored in any of these assays.
Rad51 HR inh: Rad51 (human) homologous recombination inhibition. Q06609. hRad51 DNA strand exchange, fluorescence dequenching. inhibition, % at 10 µM. actives 0.085% (n = 200,000);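 active = inhibition above 40% at the single screening dose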;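 also: 0% = DMSO control wells and 100% = blanks with heterologous ssDNA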
Target sequence (Q06609 whole entry, looked up): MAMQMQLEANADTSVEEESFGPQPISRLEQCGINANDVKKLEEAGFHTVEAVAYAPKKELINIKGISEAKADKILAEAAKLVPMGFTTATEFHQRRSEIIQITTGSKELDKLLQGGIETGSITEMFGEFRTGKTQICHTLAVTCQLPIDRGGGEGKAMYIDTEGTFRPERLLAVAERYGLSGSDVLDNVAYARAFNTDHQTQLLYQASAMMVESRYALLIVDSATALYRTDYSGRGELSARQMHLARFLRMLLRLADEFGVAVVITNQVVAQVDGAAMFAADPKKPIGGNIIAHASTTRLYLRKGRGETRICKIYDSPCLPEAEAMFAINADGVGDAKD
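System: hRad51 filaments on single-stranded DNA; reagent: Fluorescein- and BHQ1-tagged 47-mer duplex; compound dosing: one concentration, 10 µM final; timing: filaments 15 min 37 °C, then compound 30 min; measured by: fluorescein emission 520 nm, excitation 485 nm; benchmarks: per-plate controls and blanks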
S1P4 ag: agonists of human S1P4 receptor | O95977 | S1P4-expressing cell line, agonist reporter assay | activation, % at 4.98 µM | actives 0.35% (n = 220,000) | AID 1509; in the data active = activation above about 11%;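 also: 0% = DMSO vehicle and 100% = reference agonist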
Efa HMGR inh: E. faecalis class II HMG-CoA reductase inhibition. purified E. faecalis HMGR, NADPH absorbance 340 nm kinetic. inhibition, % at 10 µM. actives 0.41% (n = 190,000);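 active = inhibition above a set limit, the median over all tested compounds plus 3 SD, cut at about 9.5% in these data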;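 also: enzyme runs in reverse so mevalonate oxidation gives rising NADPH absorbance; 0% = complete reaction with DMSO and 100% = background rate lacking mevalonate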
Calb biofilm kill: mixtures killing C. albicans biofilm; C. albicans biofilm persisters + clotrimazole, fluorescence viability; primary screen in compound mixtures of four per well; inhibition, % at 7.6 µM; actives 0.02% (n = 120,000);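 active = inhibition above 30.3% in the primary screen of four-compound pools, then above 30% when the compound was retested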;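 also: compounds exposed to preformed 24 h biofilms for 48 h; 0% = untreated biofilm control and 100% = clotrimazole plus chlorhexidine kill blank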
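System: C. albicans CAF4-2 wild-type biofilms; Medium: RPMI/MOPS medium, pH 7.0; Reagent: Clotrimazole, 50 µg/mL; Times: biofilm formation 24 h, compound exposure 48 h, 37 °C; Detection: 2-h Alamar Blue fluorescence, 535/590 nm excitation/emission; Evaluation: percent inhibition of biofilm viability.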
S1P4 antagonist: antagonists of human S1P4 receptor | S1P4-expressing cells, antagonist mode, reporter read-out | O95977 | inhibition, % at 4.98 µM | actives 0.26% (n = 220,000); in the data active = inhibition above about 29%;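 also: 0% = wells stimulated with agonist and 100% = vehicle wells without agonist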
S1P3 antagonist: antagonists of human S1P3 receptor | Q99500 | CHO S1P3 NFAT-BLA reporter, FRET fluorescence, antagonist mode | inhibition, % at 4.98 µM | actives 0.27% (n = 170,000) | AID 485;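 active = inhibition above the plate cutoff, the mean inhibition of test wells on that plate plus 3 SD, cut at about 28% in these data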;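 also: cells challenged with S1P at its EC80 of 0.8 µM; blue over green emission ratio from cleaved BLA substrate after 4 h stimulation; 0% = S1P-stimulated wells and 100% = unstimulated DMSO-only wells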
Target sequence (Q99500 whole entry, looked up): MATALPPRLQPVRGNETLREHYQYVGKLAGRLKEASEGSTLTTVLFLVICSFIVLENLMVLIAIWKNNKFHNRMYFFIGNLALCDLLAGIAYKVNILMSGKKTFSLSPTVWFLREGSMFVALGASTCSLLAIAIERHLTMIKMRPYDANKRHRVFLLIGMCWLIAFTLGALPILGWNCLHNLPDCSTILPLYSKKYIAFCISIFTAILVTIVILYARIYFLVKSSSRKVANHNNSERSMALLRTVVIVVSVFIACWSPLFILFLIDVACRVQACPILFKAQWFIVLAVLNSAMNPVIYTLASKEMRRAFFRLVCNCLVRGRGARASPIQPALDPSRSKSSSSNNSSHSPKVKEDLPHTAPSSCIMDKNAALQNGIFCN
* marks the source's active call; other numbers are inactive results; · = not tested or not shown.

SMILES	Rad51 HR inh	S1P4 ag	Efa HMGR inh	Calb biofilm kill	S1P4 antagonist	S1P3 antagonist
COc1ccc(CCNC(=O)CSc2nc3[nH]ncc3c(=O)n2-c2ccccc2Br)cc1OC	3.0	1.7	3.8	19.2	2.5	-1.3
CCOC(=O)C1CCN(C(=O)c2c(-c3ccccc3)noc2C)CC1	-5.0	-0.9	14.2*	8.5	-24.0	-0.6
CN1CCN(c2ccccc2NC(=O)Cc2ccc(Cl)cc2)CC1	7.0	2.4	-2.3	·	0.1	·
Cc1ccccc1-n1cc(CNCc2c(C(=O)N(C)C)nc3ccc(Cl)cn23)cn1	-10.4	1.5	13.0*	25.8	1.7	-5.7
Oc1c(C(c2cccs2)N2CCN(c3ccccc3)CC2)ccc2cccnc12 (stereo not drawn)	·	2.5	4.0	·	-9.4	·
CC(=O)Nc1ccc(NC(=O)c2ccc(Cl)nc2)cc1	41.5*	0.2	·	11.6	-16.7	-4.5
COc1ccc(NC(=O)Nc2ccc3c(c2)N(C)C(=O)CS3)cc1Cl	-10.5	-1.3	1.2	·	-3.9	·
CN(Cc1cccs1)C(=O)c1ccc(S(=O)(=O)NCc2ccco2)cc1	44.1*	0.5	·	8.4	-8.2	7.9
N#Cc1c(C(F)(F)F)cc(C2CC2)[nH]c1=O	4.5	-1.2	6.2	·	7.5	61.5*
COc1ccc2oc(=Nc3ccc(C(=O)O)cc3)c(C(=O)NCc3ccco3)cc2c1	4.6	1.1	15.4*	13.4	-8.5	-13.7
CCn1cc(C(=O)N2CCn3c(nc4ccccc43)C2)c(=O)c2ccc(C)nc21	4.2	-1.6	-1.5	·	-21.8	68.3*
CCN1/C(=C/C(C)=C/c2sc3ccccc3[n+]2CC)Sc2ccccc21	81.4*	0.5	1.4	17.4	-4.9	12.8
Cn1c(Cn2c(=O)sc3ccccc32)nnc1SCC(=O)Nc1ccccc1F	-6.1	0.4	-6.2	·	-11.7	99.1*
Cc1ccccc1Cn1c(=O)n(CCC(=O)NCc2ccc3c(c2)OCO3)c(=O)c2ccccc21	-1.6	-1.4	-12.2	·	10.2	·
COCCn1c(C)cc(C(=O)COc2ccc(C)nc2[N+](=O)[O-])c1C	·	1.2	13.2*	2.3	-1.6	-1.1
O=c1c2ccccc2nc(/C=C/c2cccnc2)n1Cc1ccccc1	48.2*	-0.5	2.3	2.3	0.6	6.2
COc1ccccc1NC(=O)Nc1nnc(CC(=O)Nc2cccc(C)c2)s1	-10.3	0.0	·	19.0	6.8	-13.7
c1ccc(CSc2ccc(-c3cccs3)nn2)nc1	5.2	2.4	12.4*	11.3	-22.9	7.4
COc1cccc(C2NC(=O)NC(O)(C(F)(F)F)C2C(=O)c2cccnc2)c1OC (stereo not drawn)	-0.3	0.8	18.7*	·	-9.1	10.6
CCn1cnc2c(oc3ccccc32)c1=O	-7.1	1.4	11.1*	9.9	-0.1	-22.6
O=C1c2ccccc2C(=O)N1CN(C(=O)c1ccccc1)c1ccc(O)cc1	2.0	-0.7	-1.3	13.8	-6.8	-3.7
CCC1(C)Nc2ccccc2C(=O)N1O (stereo not drawn)	40.7*	-0.8	-2.4	·	10.4	-28.2
COc1ccc(NC(=O)c2ccc3c(c2)n(C)c(=O)n3C)cc1	-6.9	1.0	20.8*	18.1	8.5	-0.8
Cc1cc(C(=O)NC2CC2)c2ccccc2n1	2.6	-0.2	3.1	15.8	-9.0	-5.0
Cc1ccccc1OCC(O)Cn1c(=N)n(Cc2ccccc2)c2ccccc21 (stereo not drawn)	0.8	-1.5	·	30.4*	7.4	5.4
SMILES	Rad51 HR inh	S1P4 ag	Efa HMGR inh	Calb biofilm kill	S1P4 antagonist	S1P3 antagonist
O=C(NCCc1nc2ccccc2[nH]1)/C(=C/c1ccco1)NC(=O)c1ccccc1Br	8.8	0.0	0.9	8.6	-3.2	-8.1
COc1ccc(C(=O)C(CN2CCCC2)c2ccccc2)cc1 (stereo not drawn)	2.6	-1.6	-4.0	·	3.1	·
CCCCNC(=O)n1c(=O)oc2ccc(Cl)cc21	1.7	-2.0	-4.9	·	-6.5	·
COC(=O)c1cc(=O)nc2sc(-c3ccc(F)cc3)nn12	1.9	-0.9	-2.4	·	-14.3	·
CCOc1ccc2nc(NCCCNS(=O)(=O)c3ccc(C)cc3)c(C#N)cc2c1	-6.7	4.3	-4.6	9.1	-21.2	·
COc1ccccc1S(=O)(=O)c1ccccc1[N+](=O)[O-]	·	2.5	-2.0	9.9	1.3	0.4
Cc1ccccc1/C=N/Nc1nc2ccccc2[nH]1	1.5	-0.2	-3.2	22.0	15.0	1.2
CC(C)Nc1ccc(Nc2ccnc3cc4ccccc4cc23)cc1	46.2*	-0.5	·	14.9	-90.2	5.3
COc1cccc(NC(=O)C(Sc2nnc3ccccn23)c2ccccc2)c1 (stereo not drawn)	-4.9	0.1	5.3	9.5	-21.0	-4.4
Cn1cccc1C(=O)OCC(=O)N1CC(=O)Nc2ccccc21	6.8	0.8	10.8*	1.8	4.0	-10.1
Cc1ccc(NC(=O)CN2C(=O)NC(C)(CCc3ccccc3)C2=O)cc1 (stereo not drawn)	-5.6	0.2	3.5	13.2	-10.8	8.9
CCOC(=O)C1=c2s/c(=C\c3ccncc3)c(=O)n2C(N)=C(C(=O)OC)C1c1ccncc1 (stereo not drawn)	1.8	2.4	4.0	12.2	-16.7	-2.2
CCOC(=O)CCC(NC(=O)CCC(=O)NC(CCC(=O)OCC)C(=O)OCC)C(=O)OCC (stereo not drawn)	·	-0.1	-2.2	16.4	1.2	-9.5
O=C1CN2C(=Nc3ccc(Cl)cc3C2c2ccccc2)CN1 (stereo not drawn)	2.4	0.9	-4.3	·	-10.2	-20.7
Cc1ccc(Cn2nnc3c(=O)n(CC(=O)NCc4ccco4)cnc32)cc1	-3.7	3.5	19.6*	13.8	-1.2	-20.6
CCc1cccc(C)c1NC(=O)CO/N=C(\N)CC(=O)NC1CCCCC1	-15.0	1.8	10.8*	5.7	-0.5	-9.6
Cc1cc([N+](=O)[O-])nn1CC(=O)Nc1ccc(F)cc1	6.8	-0.8	11.4*	13.5	0.8	-15.2
O=C(Cn1nnc2ccccc2c1=O)N1CCOCC1	0.7	1.2	-3.1	2.1	0.8	-18.5
Cc1ccc([N+](=O)[O-])cc1Nc1nc(N2CCOCC2)nc(N2CCOCC2)n1	11.4	0.7	10.3*	7.1	-14.3	5.0
CC(NCCC(c1ccccc1)c1ccccc1)c1ccccc1 (stereo not drawn)	-5.8	-0.6	18.9*	9.4	8.7	6.6
COCCN=C1NC(=O)C(CC(=O)Nc2cccc(Cl)c2C)S1 (stereo not drawn)	·	1.1	-5.2	8.0	-38.7	-1.4
COc1ccccc1NC(=O)Cn1cnc2c(cnn2-c2ccccc2)c1=O	1.8	0.8	11.6*	·	-24.9	-17.4
O=C(CN1C(=O)c2ccccc2C1=O)NCC(=O)OCC(=O)c1cccc([N+](=O)[O-])c1	20.3	-1.4	-0.4	16.7	-7.1	-16.7
O=C(NCc1ccccc1)c1cc(S(=O)(=O)N2CCOCC2)ccc1F	-8.6	-0.6	-6.5	·	-11.1	·
C=CC#CC[N+]1(CC#Cc2ccccc2)CCOCC1	63.9*	0.1	0.5	16.6	-7.7	10.9
